Variants at the floor of the assay were thinned out.
B1: tRNA (parent)
chain: GUUCCGUUGGCGUAAUGGUAACGCGUCUCCCUCCUAAGGAGAAGACUGCGGGUUCGAGUCCCGUACGGAACG

Variants of: B1
Test: yeast fitness relative to wild type (ratio to wild type); higher = fitter; tRNA-Arg(CCU), competitive growth, 37 C, YPD
Outline: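 Variants of the tRNA-Arg(CCU) gene were chemically synthesised with a 3% per-site mutation rate across 69 sites and placed at the native genomic locus in Saccharomyces cerevisiae. Six parallel replicates of the pooled strains were competed in YPD at 37°C for 24 hours, and gene amplicons from the start and end populations were read by 100-nucleotide paired-end sequencing. Darwinian fitness relative to wild type was derived from changes in genotype frequencies. Genotypes required ≥ 100 starting reads, and estimates < 0.5 were set to 0.5.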

**Q.** With U3G U13C C33A A42U C49U C55A as the variant, how does the yeast fitness read?
**A.** ≤ 0.5

**Q.** For G6C U28A C33G, which yeast fitness is on record?
**A.** ≤ 0.5

**Q.** Which yeast fitness does the source give for U3G C33U A42G C61A here?
**A.** 0.538

**Q.** Which yeast fitness does the source give for C34U A42U here?
**A.** 0.74

**Q.** For U32G A57C C62U, which yeast fitness is on record?
**A.** 0.555

**Q.** Which yeast fitness does the source give for C24G C31G A43U here?
**A.** 0.596

**Q.** For C4U C5A, which yeast fitness is on record?
**A.** 0.796

**Q.** For U2C A20C G68A, which yeast fitness is on record?
**A.** 0.614

**Q.** For U16C C33U A57G G63C, which yeast fitness is on record?
**A.** ≤ 0.5

**Q.** With A14G U19A C27G G44A C46G C55G C66A as the variant, how does the yeast fitness read?
**A.** ≤ 0.5

**Q.** With C27G G63C as the variant, how does the yeast fitness read?
**A.** 0.582

**Q.** With U3G U28G as the variant, how does the yeast fitness read?
**A.** 0.661

**Q.** Which yeast fitness does the source give for C31U U47C A65G A69U here?
**A.** ≤ 0.5

**Q.** Which yeast fitness does the source give for C11U C46G C49U here?
**A.** 0.825

**Q.** For G41C A45G G63A C66G G67C, which yeast fitness is on record?
**A.** ≤ 0.5

**Q.** Which yeast fitness does the source give for U28A C29G A36C here?
**A.** 0.516

**Q.** Which yeast fitness does the source give for U32A A36C A70G here?
**A.** ≤ 0.5

**Q.** For C11A C24U C27A C62G, which yeast fitness is on record?
**A.** ≤ 0.5

**Q.** For A21U A37G G50C G56C, which yeast fitness is on record?
**A.** ≤ 0.5

**Q.** For A15U A42G C46G C61A, which yeast fitness is on record?
**A.** ≤ 0.5

**Q.** For G10C C22A C24G A36G G48A G50C, which yeast fitness is on record?
**A.** ≤ 0.5

**Q.** For C11G U28C C60A G67A, which yeast fitness is on record?
**A.** 0.567

**Q.** Which yeast fitness does the source give for G23C C49G G51C G52A here?
**A.** ≤ 0.5

**Q.** For U3C A20U C30G C33U G58C, which yeast fitness is on record?
**A.** ≤ 0.5

**Q.** Which yeast fitness does the source give for U8G C24A C30G A40G U47G C55U C66U A70C here?
**A.** ≤ 0.5

**Q.** With G9A C24A U59A as the variant, how does the yeast fitness read?
**A.** ≤ 0.5

**Q.** For U7C C31U G52A, which yeast fitness is on record?
**A.** ≤ 0.5

**Q.** For A15G G52A G67U, which yeast fitness is on record?
**A.** ≤ 0.5

**Q.** With G25A C62U G68A as the variant, how does the yeast fitness read?
**A.** 0.641

**Q.** Which yeast fitness does the source give for A20C C55U here?
**A.** 0.612

**Q.** With G39C A70G as the variant, how does the yeast fitness read?
**A.** 0.915

**Q.** Which yeast fitness does the source give for C5A A15C C29A C60G here?
**A.** ≤ 0.5

**Q.** For A15G A36G, which yeast fitness is on record?
**A.** 0.867

**Q.** For U8A A37G G41C A43U, which yeast fitness is on record?
**A.** ≤ 0.5

**Q.** Which yeast fitness does the source give for A37G A40G C49U here?
**A.** 0.501

**Q.** Which yeast fitness does the source give for U7G G48A G68U A70C here?
**A.** 0.541

**Q.** Which yeast fitness does the source give for C34U C55G here?
**A.** 0.56

**Q.** Which yeast fitness does the source give for U28A C33G A43C A57C G67A A69U here?
**A.** ≤ 0.5

**Q.** For G51A C61U A65G A69C, which yeast fitness is on record?
**A.** 1.07

**Q.** With U28G G38A C60G A65C A69C as the variant, how does the yeast fitness read?
**A.** 0.618

**Q.** With A15U A43U A69C as the variant, how does the yeast fitness read?
**A.** 0.697

**Q.** With C31A U35A C55G G58C as the variant, how does the yeast fitness read?
**A.** ≤ 0.5

**Q.** Which yeast fitness does the source give for C22U U32C A45U C46U A57U here?
**A.** ≤ 0.5

**Q.** With U32G A45G U47C C49U A70U as the variant, how does the yeast fitness read?
**A.** ≤ 0.5

**Q.** With C22G A37U A43U A65C as the variant, how does the yeast fitness read?
**A.** ≤ 0.5

**Q.** Which yeast fitness does the source give for U3A A14C A37C C49U here?
**A.** ≤ 0.5

**Q.** Which yeast fitness does the source give for G17A U32C A40G A70G here?
**A.** ≤ 0.5

**Q.** Which yeast fitness does the source give for C4A U13C C31G G44C G52A G58A here?
**A.** ≤ 0.5

**Q.** For A20C U28C A40U, which yeast fitness is on record?
**A.** 0.971

**Q.** For C30U U32A A36U A37U, which yeast fitness is on record?
**A.** ≤ 0.5

**Q.** Which yeast fitness does the source give for C4U G41C G48A C61A here?
**A.** ≤ 0.5

**Q.** With C49A G56C G58C as the variant, how does the yeast fitness read?
**A.** ≤ 0.5

**Q.** For U16C G18A C24G A45U U59G G68C, which yeast fitness is on record?
**A.** 0.537

**Q.** With C5A C22G C27G A36U A40C C66U as the variant, how does the yeast fitness read?
**A.** ≤ 0.5

**Q.** For C33A C34G G50A, which yeast fitness is on record?
**A.** 0.517

**Q.** For U2A C24G A43U C46U, which yeast fitness is on record?
**A.** 0.542

**Q.** Which yeast fitness does the source give for A40C A45G G63A here?
**A.** 0.518

**Q.** Which yeast fitness does the source give for C29G G39C here?
**A.** 0.852

**Q.** With U2A A43U A57C C61U as the variant, how does the yeast fitness read?
**A.** 0.578

**Q.** Which yeast fitness does the source give for G10C C29G A65C here?
**A.** ≤ 0.5

**Q.** With A21G C49U G63A as the variant, how does the yeast fitness read?
**A.** 0.804

**Q.** For U19G A20U G52A, which yeast fitness is on record?
**A.** 0.698

**Q.** With U53G U64G A69C as the variant, how does the yeast fitness read?
**A.** 0.841

**Q.** Which yeast fitness does the source give for A14C C33G A42C G48A C60U here?
**A.** ≤ 0.5

**Q.** For C11A G23U A36U, which yeast fitness is on record?
**A.** ≤ 0.5

**Q.** Which yeast fitness does the source give for A14U C27A C33U U47C C49U G51A here?
**A.** ≤ 0.5

**Q.** For G41C G68A, which yeast fitness is on record?
**A.** 0.883

**Q.** With C4U A15U A45G C62G as the variant, how does the yeast fitness read?
**A.** ≤ 0.5

**Q.** For U26A C34G C49A U53C A69U, which yeast fitness is on record?
**A.** ≤ 0.5

**Q.** Which yeast fitness does the source give for C62U A69U here?
**A.** 0.955

**Q.** Which yeast fitness does the source give for U35C C55U C62A here?
**A.** 0.527

**Q.** For C27G C30G G56U, which yeast fitness is on record?
**A.** 0.543

**Q.** With A21C C29G G51A as the variant, how does the yeast fitness read?
**A.** 0.529

**Q.** For C31U C46G G63A, which yeast fitness is on record?
**A.** 0.606

**Q.** With U3G C22U A57G C60A as the variant, how does the yeast fitness read?
**A.** ≤ 0.5

**Q.** For C4U A21C C27G A43C G48A C66A, which yeast fitness is on record?
**A.** ≤ 0.5

**Q.** Which yeast fitness does the source give for C31U A45C here?
**A.** 1.25

**Q.** With C30U U47C C66U as the variant, how does the yeast fitness read?
**A.** 0.577

**Q.** For C5U G6C, which yeast fitness is on record?
**A.** 0.818

**Q.** With U16A G58A G67U as the variant, how does the yeast fitness read?
**A.** ≤ 0.5

**Q.** With U7G C11U U16A as the variant, how does the yeast fitness read?
**A.** 0.518

**Q.** With U8A G12A C22A C31G A65C as the variant, how does the yeast fitness read?
**A.** ≤ 0.5

**Q.** With A21G C22G C49U G51A as the variant, how does the yeast fitness read?
**A.** 0.603

**Q.** With C27U G38A G51A as the variant, how does the yeast fitness read?
**A.** ≤ 0.5

Reference: the RNAGym collection of RNA variant scans (doi:10.1126/science.aae0568)
